# Calls of active or inactive are those of the source. The rule behind the calls is not given here. Numbered stars: 1 amine (or outer) side, 2 acyl side, 3 side chain; on linkers, the order of the positions; unused ones are H or OH. Side chains are listed from the residue outwards. Peptide text beside a SMILES is read from it. * marks the point of attachment. Benzoyl(4-B(OH)2) = O=C(c1ccc(B(O)O)cc1)*; Acridin9yl = c1ccc2c(*)c3ccccc3nc2c1; εLys = N[C@@H](CCCCN[*:1])C(=O)[*:2]; Suc = O=C(CCC(=O)[*:2])[*:1]
# Tests used:
# [1] = system: Human immunodeficiency virus 1; test: (§1) Antiviral activity against HIV1 NL4-3 infected in human U87 cells transfected with CD4/CXCR4 assessed as inhibition of viral replication at 100 uM preincubated for 1 hr followed by viral infection for 24 hrs and subsequent compound wash out and addition of additional compound measured at 72 hrs post infection by p24 assay; format: functional, cell-based; settings: U-87MG ATCC
# Summary of the method: (§2)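 U87-CD4/CXCR4 cells are seeded at 1 x 10⁴/well and left to adhere overnight. Compounds come from 1 mM stocks in water, diluted in RPMI. Cells are pretreated for 1 h, then infected with NL4-3 (CXCR4-tropic) at MOI 0.01 for 24 h. Cells are PBS-washed and given fresh medium with more compound. p24 is quantified in supernatant at 72 h post-infection.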
# [2] = system: Human immunodeficiency virus 1; test: as §1, with “replication” for “replication at 100 uM”; format: functional, cell-based, U-87MG ATCC; summary of the method: as §2
# [3] = system: Human immunodeficiency virus 1; test: Binding affinity to HIV1 wild type [32P]-labeled RRE-2B RNA assessed as protection of RNA from RNase T1-induced cleavage by footprinting method
# Summary of the method: (§3)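 5'-³²P RRE-IIB (10 nM) plus unlabeled RRE-IIB (200 nM) is heated to 95 °C for 3 min and snap-cooled. It is incubated with peptide on ice for 4 h in 10 mM Tris pH 7, 100 mM KCl, 10 mM MgCl₂. Digestion is on ice for 1 h, with RNase T1 at 1 U or RNase A at 20 ng. Cleavage is stopped by precipitation, run on 12% PAGE with 7.5 M urea, and read by autoradiography.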
# [4] = system: Human immunodeficiency virus 1; test: Binding affinity to HIV1 wild type [32P]-labeled RRE-2B RNA assessed as protection of RNA from RNase A-induced cleavage at 0.2 to 20 uM by footprinting method; summary of the method: as §3
# [5] = system: Human immunodeficiency virus 1; test: Binding affinity to HIV1 wild type 2-aminopurine-labeled RRE-2B RNA assessed as 1:1 binding stoichiometry between compound and RNA at 0.25 to 4 molar ratio of compound/RNA by Job plot method
# [6] = Cytotoxicity against HIV1 NL4-3 infected human U87 cells transfected with CD4/CXCR4 assessed as decrease in cell viability at 20 to 80 uM after 72 hrs by MTT assay; format: toxicity, cell-based; settings: u-87mg atcc
# [7] = Binding affinity to HIV1 wild type [32P]-labeled RRE-2B RNA after 4 hrs by electrophoretic mobility shift assay; parameters: species or system Human immunodeficiency virus 1
# Summary of the method: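 5'-³²P RRE-IIB (4 nM in 2x phosphate buffer, pH 7.0) is refolded at 95 °C for 3 min, then rt for 20 min. It is mixed 1:1 with peptide in water (final 0.001–10 µM) for 4 h at rt. Complexes are resolved by 10% native PAGE at 4 °C. Kd is the 50%-binding concentration from a sigmoidal fit of % RNA bound vs log[peptide]. Triplicates.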
# [8] = Cytotoxicity against human U87 cells transfected with CD4/CXCR4 assessed as decrease in cell viability up to 100 uM after 24 hrs by MTT assay; format: toxicity, cell-based; settings: u-87mg atcc
# Summary of the method: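 U87 CXCR4 cells are seeded at 1 x 10⁴/well and incubated overnight at 37 °C in 5% CO₂. They are treated with 100, 50 or 10 µM (final) compound for 24 h. Tetrazolium dye is added for 4 h, then solubilization/stop solution for 1 h. A570 is read and normalized to untreated cells set at 1.0.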
# [9] = system: Human immunodeficiency virus 1; test: as §1, with “40” for “100”, “assay relative to control” for “assay”; format: functional, U-87MG ATCC; settings: Human immunodeficiency virus 1, NL4-3, U-87 MG; summary of the method: as §2
# [10] = Binding affinity to HIV1 HXB3 RRE66 RNA; parameters: species or system Human immunodeficiency virus 1
# [11] = Binding affinity to HIV1 wild type [32P]-labeled RRE-2B RNA after 30 mins by electrophoretic mobility shift assay; parameters: species or system Human immunodeficiency virus 1
compound,measurement,setting,value
CC(C)C[C@H](NC(=O)[C@H](CCCCN)NC(=O)[C@H](CCCCNC(=O)[C@H](CCCCN)NC(=O)[C@H](CCCCN)NC(=O)[C@@H](N)CCCCNc1c2ccccc2nc2ccccc12)NC(=O)[C@H](CCCCN)NC(=O)[C@H](CCCCN)NC(=O)[C@@H](N)CCCCNc1c2ccccc2nc2ccccc12)C(=O)N[C@@H](CCCCNC(=O)c1ccc(B(O)O)cc1)C(=O)N[C@@H](Cc1ccc(O)cc1)C(N)=O (H-K(Acridin9yl)KKK([Lys-Lys-εLys-Acridin9yl])KLK(Benzoyl(4-B(OH)2))Y-NH2),inhibition,[1],Active
same,IC50,"[2]; Human immunodeficiency virus 1, NL4-3, U-87 MG",10.1 µM
same,inhibition,[2]; U-87MG ATCC,Dose-dependent effect
same,Activity,[3],Dose-dependent effect
same,Activity,[4],Active
same,Activity,[5],Active
same,Activity,[6],Non-Toxic
same,Kd,[7],0.06 µM
same,Activity,[8],Non-Toxic
same,inhibition at 40 µM,[9],90%
NCC1O[C@H](O[C@H]2[C@@H](O)[C@H](O[C@@H]3[C@@H](O)[C@H](N)C[C@H](N)[C@H]3O[C@H]3O[C@H](CN)[C@@H](O)[C@H](O)[C@H]3N)O[C@@H]2CNc2c3ccccc3nc3ccccc23)[C@H](N)[C@@H](O)[C@@H]1O (some centres not stated),Kd,[10],0.0024 µM
C[C@H](NC(=O)[C@H](C)NC(=O)[C@H](C)NC(=O)[C@H](CCCNC(=N)N)NC(=O)[C@H](CCC(N)=O)NC(=O)[C@H](CCCNC(=N)N)NC(=O)[C@H](CCC(=O)O)NC(=O)[C@H](CCCNC(=N)N)NC(=O)[C@H](Cc1c[nH]c2ccccc12)NC(=O)[C@H](CCCNC(=N)N)NC(=O)[C@H](CCCNC(=N)N)NC(=O)[C@H](CCCNC(=N)N)NC(=O)[C@H](CCCNC(=N)N)NC(=O)[C@H](CC(N)=O)NC(=O)[C@H](CCCNC(=N)N)NC(=O)[C@H](CCCNC(=N)N)NC(=O)[C@H](C)NC(=O)[C@H](CCC(N)=O)NC(=O)[C@H](CCCNC(=N)N)NC(=O)[C@@H](NC(=O)CCC(=O)O)[C@@H](C)O)C(=O)N[C@@H](C)C(=O)N[C@@H](CCCNC(=N)N)C(=O)O (Suc-TRQARRNRRRRWRERQRAAAAR-OH),Kd,[11],0.1 µM

# — ChEMBL document CHEMBL3853263, “Effect of intercalator and Lewis acid-base branched peptide complex formation: boosting affinity towards HIV-1 RRE RNA” (Medchemcomm, 2016)
